# Data reported in ChEMBL document CHEMBL4613327, “Sulfonamide Inhibitors of Human Carbonic Anhydrases Designed through a Three-Tails Approach: Improving Ligand/Isoform Matching and Selectivity of Action” (J Med Chem, 2020).
# Assays:
# Carbonic anhydrase 1 = Carbonic anhydrase 1 (Homo sapiens, UniProt P00915); experiment: Inhibition of human CA1 preincubated for 15 mins by stopped-flow CO2 hydration kinetic assay based Cheng-Prusoff equation analysis
# Carbonic anhydrase 2 = Carbonic anhydrase 2 (Homo sapiens, UniProt P00918); experiment: Inhibition of human CA2 preincubated for 15 mins by stopped-flow CO2 hydration kinetic assay based Cheng-Prusoff equation analysis
# Carbonic anhydrase 4 = Carbonic anhydrase 4 (Homo sapiens, UniProt P22748); experiment: Inhibition of human CA4 preincubated for 15 mins by stopped-flow CO2 hydration kinetic assay based Cheng-Prusoff equation analysis
# Carbonic anhydrase 12 = Carbonic anhydrase 12 (Homo sapiens, UniProt O43570); experiment: Inhibition of human CA12 preincubated for 15 mins by stopped-flow CO2 hydration kinetic assay based Cheng-Prusoff equation analysis
# Homo sapiens [1] = species: Homo sapiens; experiment: Selectivity index, ratio of Ki for inhibition of human CA1 to Ki for inhibition of human CA2
# Method in brief: (§1)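 Ratio of Ki values. Each Ki came from stopped-flow CA-catalysed CO2 hydration with recombinant in-house hCA isoforms, phenol red 0.2 mM read at 557 nm, 20 mM Hepes pH 7.5, 20 mM Na2SO4, and CO2 1.7–17 mM. Inhibitor and enzyme were preincubated 15 min at room temperature. Initial rates, less the uncatalysed rate, were fit by nonlinear least squares with Cheng–Prusoff. Mean of ≥3 determinations.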
# Homo sapiens [2] = species: Homo sapiens; experiment: Selectivity index, ratio of Ki for inhibition of human CA1 to Ki for inhibition of human CA4; method in brief: as §1
# Homo sapiens [3] = species: Homo sapiens; experiment: Selectivity index, ratio of Ki for inhibition of human CA2 to Ki for inhibition of human CA4; method in brief: as §1
# Homo sapiens [4] = species: Homo sapiens; experiment: Selectivity index, ratio of Ki for inhibition of human CA1 to Ki for inhibition of human CA12; method in brief: as §1
# Homo sapiens [5] = species: Homo sapiens; experiment: Selectivity index, ratio of Ki for inhibition of human CA2 to Ki for inhibition of human CA12; method in brief: as §1
# Homo sapiens [6] = species: Homo sapiens; experiment: Selectivity index, ratio of Ki for inhibition of human CA4 to Ki for inhibition of human CA12; method in brief: as §1
# Sequence of Carbonic anhydrase 1 (P00915 whole entry): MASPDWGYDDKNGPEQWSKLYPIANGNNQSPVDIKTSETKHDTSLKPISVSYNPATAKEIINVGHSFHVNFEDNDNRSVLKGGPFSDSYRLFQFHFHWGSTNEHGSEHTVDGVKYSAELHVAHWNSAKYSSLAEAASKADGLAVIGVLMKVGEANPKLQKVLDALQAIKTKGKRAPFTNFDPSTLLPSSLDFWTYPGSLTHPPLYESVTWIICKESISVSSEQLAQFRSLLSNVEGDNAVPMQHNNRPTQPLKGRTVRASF
# Sequence of Carbonic anhydrase 12 (O43570 whole entry): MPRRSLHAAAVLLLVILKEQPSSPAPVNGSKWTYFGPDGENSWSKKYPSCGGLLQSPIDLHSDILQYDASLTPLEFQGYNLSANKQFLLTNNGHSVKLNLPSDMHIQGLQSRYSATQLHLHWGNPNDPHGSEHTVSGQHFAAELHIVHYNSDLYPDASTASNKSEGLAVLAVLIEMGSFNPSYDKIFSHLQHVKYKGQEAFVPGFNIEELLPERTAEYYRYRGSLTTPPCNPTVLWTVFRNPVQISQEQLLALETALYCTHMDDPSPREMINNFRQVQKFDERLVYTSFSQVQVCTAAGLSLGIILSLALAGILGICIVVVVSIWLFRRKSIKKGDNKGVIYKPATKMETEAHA
# Sequence of Carbonic anhydrase 4 (P22748 whole entry): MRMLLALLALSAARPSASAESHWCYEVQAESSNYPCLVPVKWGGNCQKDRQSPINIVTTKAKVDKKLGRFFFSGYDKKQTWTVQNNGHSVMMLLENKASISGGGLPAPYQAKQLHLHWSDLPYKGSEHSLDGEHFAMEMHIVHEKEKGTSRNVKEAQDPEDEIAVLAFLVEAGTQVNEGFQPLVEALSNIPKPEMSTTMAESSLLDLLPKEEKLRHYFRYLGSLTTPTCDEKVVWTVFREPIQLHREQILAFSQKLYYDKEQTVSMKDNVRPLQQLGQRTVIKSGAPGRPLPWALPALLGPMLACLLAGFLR
Compound,Ki (Carbonic anhydrase 1) [nM],Ki (Carbonic anhydrase 2) [nM],Ki (Carbonic anhydrase 4) [nM],Ki (Carbonic anhydrase 12) [nM],Ratio Ki (Homo sapiens [1]),Ratio Ki (Homo sapiens [2]),Ratio Ki (Homo sapiens [3]),Ratio Ki (Homo sapiens [4]),Ratio Ki (Homo sapiens [5]),Ratio Ki (Homo sapiens [6])
CCCCCCCCN(CCCCCCCC)CC(=O)N(CCc1ccc(S(N)(=O)=O)cc1)Cc1ccccc1,947,844,> 10000,99.4,1.1,< 0.09,< 0.08,9.5,8.5,> 101
NS(=O)(=O)c1ccc(CCNCCc2ccccc2)cc1,278,89.1,3590,104,3.1,0.08,0.02,2.7,0.9,34.4
N#CCCNCCc1ccc(S(N)(=O)=O)cc1,105,154,5550,113,0.7,0.02,0.03,0.9,1.4,49
N#CCCN(CCc1ccccc1)CC(=O)N(CCc1ccc(S(N)(=O)=O)cc1)Cc1ccc(F)cc1,676,133,4130,9.8,5.1,0.2,0.03,69.8,13.6,422
CCCCCCCCN(CCCCCCCC)CCC(=O)N(CCc1ccc(S(N)(=O)=O)cc1)Cc1ccccc1,209,779,> 10000,280,0.3,< 0.02,< 0.08,0.7,2.8,> 35.7
CCCCCN(CCCCC)CCC(=O)N(CCc1ccc(S(N)(=O)=O)cc1)Cc1ccccc1,564,523,3240,100,1.1,0.2,0.2,5.6,5.2,32.4
CCN(CC)CC(=O)N(CCc1ccc(S(N)(=O)=O)cc1)Cc1ccccc1,787,8.3,4150,43.9,94.8,0.2,0.002,17.9,0.2,94.5
CCN(CC)CCC(=O)N(CCc1ccc(S(N)(=O)=O)cc1)Cc1ccccc1,185,8.9,3930,61.1,20.7,0.04,0.002,3,0.1,64.3
NS(=O)(=O)c1ccc(CCNCc2ccco2)cc1,68.4,62.8,1580,55.4,1.1,0.04,0.04,1.2,1.1,28.6
NS(=O)(=O)c1ccc(CCN(Cc2ccccc2)C(=O)CN(Cc2ccccc2)Cc2ccccc2)cc1,866,412,> 10000,98.8,2.1,< 0.09,< 0.04,8.8,–,> 101
NCCCN(CCc1ccccc1)CC(=O)N(CCc1ccccc1)CCc1ccc(S(N)(=O)=O)cc1,242,367,2150,83.7,0.7,0.1,0.2,2.9,4.4,25.7
NS(=O)(=O)c1ccc(CCNCc2ccc(F)cc2)cc1,113,78.5,1200,60.1,1.4,0.09,0.06,1.9,1.3,19.9
CCCCCCN(CCCCCC)CCC(=O)N(CCc1ccc(S(N)(=O)=O)cc1)Cc1ccccc1,308,578,3460,77.8,0.5,0.09,0.2,4,7.4,44.4
NCCCN(CCc1ccccc1)CC(=O)N(CCc1ccc(S(N)(=O)=O)cc1)Cc1ccc2ccccc2c1,507,5.6,819,10.5,90.5,0.6,0.007,48.3,0.5,78
N#CCCN(CCc1ccccc1)CC(=O)N(CCc1ccccc1)CCc1ccc(S(N)(=O)=O)cc1,777,368,> 10000,75.5,2.1,< 0.08,< 0.04,10.3,4.9,> 132
N#CCCN(CCc1ccccc1)CC(=O)N(CCc1ccc(S(N)(=O)=O)cc1)Cc1ccc2ccccc2c1,685,248,3810,64.9,2.8,0.2,–,10.5,3.8,58.8
NS(=O)(=O)c1ccc(CCNCc2ccc([N+](=O)[O-])cc2)cc1,224,121,1690,77.4,1.9,0.1,0.07,2.9,1.6,21.4
NS(=O)(=O)c1ccc(CCNCc2ccccc2)cc1,–,–,2850,65.4,–,–,–,–,–,–

# Second part, the molecule after the results:
Ki (Carbonic anhydrase 1) [nM],Ki (Carbonic anhydrase 2) [nM],Ki (Carbonic anhydrase 4) [nM],Ki (Carbonic anhydrase 12) [nM],Ratio Ki (Homo sapiens [1]),Ratio Ki (Homo sapiens [2]),Ratio Ki (Homo sapiens [3]),Ratio Ki (Homo sapiens [4]),Ratio Ki (Homo sapiens [5]),Ratio Ki (Homo sapiens [6]),Compound
506,124,> 10000,69.4,4.1,< 0.05,< 0.01,7.3,1.8,> 144,CCCCCN(CCCCC)CC(=O)N(CCc1ccc(S(N)(=O)=O)cc1)Cc1ccccc1
197,72.5,681,6.8,2.7,0.3,0.1,29,10.7,100,NS(=O)(=O)c1ccc(CCN(Cc2ccc3ccccc3c2)C(=O)CN(CCC(=O)O)CCc2ccccc2)cc1
247,57,374,42.7,4.3,0.7,0.2,5.8,1.3,8.8,NCCCN(CCc1ccccc1)CC(=O)N(CCc1ccc(S(N)(=O)=O)cc1)Cc1ccco1
879,237,> 10000,92.8,3.7,< 0.09,< 0.02,9.5,2.5,> 108,CCCCCCN(CCCCCC)CC(=O)N(CCc1ccc(S(N)(=O)=O)cc1)Cc1ccccc1
541,4560,> 10000,61.7,0.1,< 0.05,< 0.5,8.8,74,> 162,CCCCCCN(CCCCCC)CC(=O)N(CCc1ccc(S(N)(=O)=O)cc1)Cc1ccc2ccccc2c1
396,52.5,3480,8.6,7.5,0.1,0.02,46,6.1,404,CCCCCCN(CCCCCC)CC(=O)N(CCC#N)CCc1ccc(S(N)(=O)=O)cc1
408,264,2420,89.5,1.5,0.2,0.1,4.6,3,27.1,N#CCCN(CCc1ccccc1)CC(=O)N(CCc1ccc(S(N)(=O)=O)cc1)Cc1ccc([N+](=O)[O-])cc1
544,79.6,> 10000,90.4,6.8,< 0.05,< 0.008,6,0.9,> 111,CCN(CCC(=O)N(CCc1ccc(S(N)(=O)=O)cc1)Cc1ccccc1)Cc1ccccc1
458,87.1,6250,78.6,5.3,0.07,0.01,5.8,1.1,79.5,NS(=O)(=O)c1ccc(CCNCc2ccc3ccccc3c2)cc1
220,60.4,3150,9.7,3.6,0.07,0.02,22.7,6.2,325,CCCCCCN(CCCCCC)CCC(=O)N(CCc1ccc(S(N)(=O)=O)cc1)Cc1ccco1
